Data published in ChEMBL document CHEMBL1128487, “Reduced-size antagonists of luteinizing hormone-releasing hormone active in vitro” (1995).
Square brackets hold non-standard residues; d marks the D form. Peptide text beside a SMILES is read from it. 2Nal = N[C@@H](Cc1ccc2ccccc2c1)C(=O)O

How the values were obtained:
[1] = target: T1, Gonadotropin-releasing hormone receptor (Rattus norvegicus) (UniProt P30969); experiment: In vitro antagonistic activity against LH release in rat pituitary cells for control.; assay type: functional, cell-based; conditions: Pituitary gland cell
T1 sequence (whole entry): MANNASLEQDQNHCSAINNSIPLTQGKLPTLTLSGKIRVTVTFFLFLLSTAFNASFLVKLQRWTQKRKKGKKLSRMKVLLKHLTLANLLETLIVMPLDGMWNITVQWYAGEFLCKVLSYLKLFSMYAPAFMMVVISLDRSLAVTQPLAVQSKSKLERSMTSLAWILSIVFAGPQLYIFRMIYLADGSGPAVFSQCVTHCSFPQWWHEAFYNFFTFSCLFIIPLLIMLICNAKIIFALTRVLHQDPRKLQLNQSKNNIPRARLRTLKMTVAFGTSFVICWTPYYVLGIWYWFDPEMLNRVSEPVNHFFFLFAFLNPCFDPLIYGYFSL
Outline: (§1)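 Anterior pituitaries from female Sprague-Dawley rats (240-260 g, 18 rats) were minced and dispersed in Gey's solution with trypsin, DNase I and LBBI. Cells were plated in DMEM with 0.45% glucose, 25 mM HEPES, serum, T and 100 nM dexamethasone at about 3.0 × 10^5 cells/mL and cultured 4 days at 37 °C in 8% CO2. Cells were then exposed to antagonist plus 1 ng LHRH in Gey's solution with 0.3% glucose for 2 h. LH in the medium was measured by RIA as ng/mL of RP-3.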

[2] = target: T1, Gonadotropin-releasing hormone receptor (Rattus norvegicus); experiment: In vitro inhibition of LH release was determined in rat pituitary cells at a dose of 0.03 ug of analogue and 1 ng of LHRH; assay type: functional, cell-based; conditions: Pituitary gland cell; outline: as §1
[3] = target: T1, Gonadotropin-releasing hormone receptor (Rattus norvegicus); experiment: In vitro inhibition of LH release was determined in rat pituitary cells at a dose of 0.1 ug of analogue and 1 ng of LHRH; assay type: functional, cell-based; conditions: Pituitary gland cell; outline: as §1
[4] = target: T1, Gonadotropin-releasing hormone receptor (Rattus norvegicus); experiment: In vitro inhibition of LH release was determined in rat pituitary cells at a dose of 0.3 ug of analogue and 1 ng of LHRH; assay type: functional, cell-based; conditions: Pituitary gland cell; outline: as §1
[5] = species on record: Rattus norvegicus; experiment: In vitro inhibition of LH release in rat pituitary cells at a dose of 1 ng LHRH in absence of the compound.; assay type: functional, Pituitary gland cell; parameters: unit: ng/mL; outline: as §1
[6] = target: T1, Gonadotropin-releasing hormone receptor (Rattus norvegicus); experiment: In vitro inhibition of LH release in rat pituitary cells at a dose of 1 ug of analogue and 1 ng of LHRH.; assay type: functional, cell-based; conditions: Pituitary gland cell; outline: as §1
[7] = target: T1, Gonadotropin-releasing hormone receptor (Rattus norvegicus); experiment: In vitro inhibition of LH release determined in rat pituitary cells at a dose of 3 ug of analogue and 1 ng of LHRH; assay type: functional, cell-based; conditions: Pituitary gland cell; outline: as §1
[8] = target: T1, Gonadotropin-releasing hormone receptor (Rattus norvegicus); experiment: In vitro inhibition of LH release was determined in rat pituitary cells at a dose of 10 ug of analogue and 1 ng of LHRH; assay type: functional, cell-based; conditions: Pituitary gland cell; outline: as §1
[9] = target: T1, Gonadotropin-releasing hormone receptor (Rattus norvegicus); experiment: In vitro inhibition of LH release was determined in rat pituitary cells at a dose of 100 ug of analogue and 1 ng of LHRH; assay type: functional, cell-based; conditions: Pituitary gland cell; outline: as §1
[10] = target: T1, Gonadotropin-releasing hormone receptor (Rattus norvegicus); experiment: In vitro inhibition of LH release was determined in rat pituitary cells at a dose of 30 ug of analogue and 1 ng of LHRH; assay type: functional, cell-based; conditions: Pituitary gland cell; outline: as §1

SMILES | Activity [1] | Activity [2] | Activity [3] | Activity [4] | Activity [5] | Activity [6] | Activity [7] | Activity [8] | Activity [9] | Activity [10]
CCNC(=O)[C@@H]1CCCN1C(=O)[C@H](CCCN=C(N)N)NC(=O)[C@H](CC(C)C)NC(=O)[C@@H](Cc1c[nH]c2ccccc12)NC(=O)[C@H](Cc1ccc(O)cc1)NC(=O)[C@H](CO)NC(=O)[C@@H](Cc1ccc2ccccc2c1)NC(C)=O | 2.1 | 85 | 40 | 10 | 149 | 2 |  |  |  | 
CC(=O)N[C@H](Cc1ccc2ccccc2c1)C(=O)N[C@@H](CO)C(=O)N[C@@H](Cc1ccc(O)cc1)C(=O)N[C@H](Cc1ccc2ccccc2c1)C(=O)N[C@@H](CC(C)C)C(=O)N[C@@H](CCCN=C(N)N)C(=O)N1CCC[C@H]1C(N)=O | 4.1 | 154 | 74 | 13 | 167 | 4 | 3 |  |  | 
CCNC(=O)[C@@H]1CCCN1C(=O)[C@H](CCCN=C(N)N)NC(=O)[C@H](CC(C)C)NC(=O)[C@@H](Cc1cccnc1)NC(=O)[C@H](Cc1ccc(O)cc1)NC(=O)[C@H](CO)NC(=O)[C@@H](Cc1ccc2ccccc2c1)NC(C)=O | 9 |  | 134 | 69 | 279 | 34 | 14 |  |  | 
CC(=O)N[C@@H](Cc1ccc2ccccc2c1)C(=O)N[C@@H](CCCN=C(N)N)C(=O)N[C@@H](C)C(N)=O | 3.5 |  |  |  | 153 | 151 | 145 | 101 | 69 | 66
CC(=O)N[C@H](Cc1ccc2ccccc2c1)C(=O)N[C@@H](CO)C(=O)N[C@@H](Cc1ccc(O)cc1)C(=O)N[C@H](Cc1ccc2ccccc2c1)C(=O)N[C@@H](CC(C)C)C(=O)N[C@@H](CCCN=C(N)N)C(=O)N1CCC[C@H]1C(=O)NCC(N)=O | 3.8 |  | 157 | 112 | 132 | 50 | 45 |  |  | 
CC(=O)N[C@H](Cc1ccc2ccccc2c1)C(=O)N[C@@H](CO)C(=O)N[C@@H](CCCCNC(=O)c1ccccn1)C(=O)N[C@H](CCCCNC(=O)c1ccccn1)C(=O)N[C@@H](CC(C)C)C(=O)N[C@@H](CCCN=C(N)N)C(=O)N1CCC[C@H]1C(=O)N[C@H](C)C(N)=O | 7.2 |  | 118 | 60 | 224 | 26 | 8 |  |  | 
CC(=O)N[C@H](Cc1ccc2ccccc2c1)C(=O)N[C@@H](CO)C(=O)N[C@@H](Cc1ccc(O)cc1)C(=O)N[C@H](CCCCNC(=O)c1ccccn1)C(=O)N[C@@H](CC(C)C)C(=O)N[C@@H](CCCN=C(N)N)C(=O)N1CCC[C@H]1C(=O)N[C@H](C)C(N)=O | 6.3 |  | 201 | 154 | 241 | 67 | 29 |  |  | 
CCNC(=O)[C@@H]1CCCN1C(=O)[C@H](CCCCNC(C)C)NC(=O)[C@H](CC(C)C)NC(=O)[C@@H](CCCCNC(=O)c1ccccn1)NC(=O)[C@H](Cc1ccc(O)cc1)NC(=O)[C@H](CO)NC(=O)[C@@H](Cc1ccc2ccccc2c1)NC(C)=O |  |  |  |  | 151 |  |  |  |  | 
CCNC(=O)[C@@H]1CCCN1C(=O)[C@H](CCCN=C(N)N)NC(=O)[C@H](CC(C)C)NC(=O)[C@@H](CCCCNC(=O)c1ccccn1)NC(=O)[C@H](CCCCNC(=O)c1ccccn1)NC(=O)[C@H](CO)NC(=O)[C@@H](Cc1ccc2ccccc2c1)NC(C)=O |  |  |  |  | 149 |  |  |  |  | 
CC(=O)N[C@@H](Cc1ccc2ccccc2c1)C(=O)N[C@@H](CCCCNC(=O)c1ccccn1)C(=O)N1CCC[C@H]1C(N)=O | 3.1 |  |  |  | 145 | 145 | 139 | 129 | 71 | 113
CC(=O)N[C@H](Cc1ccc2ccccc2c1)C(=O)N[C@@H](CO)C(=O)N[C@@H](Cc1ccc(O)cc1)C(=O)N[C@H](Cc1cccnc1)C(=O)N[C@@H](CC(C)C)C(=O)N[C@@H](CCCN=C(N)N)C(=O)N1CCC[C@H]1C(=O)N[C@H](C)C(N)=O |  |  |  |  | 251 |  |  |  |  | 
CC(=O)N[C@@H](Cc1ccc2ccccc2c1)C(=O)N[C@@H](CO)C(=O)N[C@@H](Cc1ccc(O)cc1)C(=O)N[C@@H](Cc1cccnc1)C(=O)N[C@@H](CC(C)C)C(=O)N[C@@H](CCCN=C(N)N)C(=O)N1CCC[C@H]1C(=O)N[C@H](C)C(N)=O | 4.8 |  | 112 | 72 |  | 33 | 11 |  |  | 
CCNC(=O)[C@@H]1CCCN1C(=O)C(CCCN=C(N)N)NC(=O)[C@H](CC(C)C)NC(=O)[C@H](CCCCNC(=O)c1ccccn1)NC(=O)C(CCCCNC(=O)c1ccccn1)NC(=O)[C@H](CO)NC(=O)[C@H](Cc1ccc2ccccc2c1)NC(C)=O (stereo partly drawn) | 2.1 | 108 | 72 | 27 |  | 8 |  |  |  | 
CCNC(=O)[C@@H]1CCCN1C(=O)[C@H](CCCCNC(C)C)NC(=O)[C@H](CC(C)C)NC(=O)[C@H](CCCCNC(=O)c1ccccn1)NC(=O)[C@H](Cc1ccc(O)cc1)NC(=O)[C@H](CO)NC(=O)[C@H](Cc1ccc2ccccc2c1)NC(C)=O | 3.5 | 194 | 200 | 157 |  | 118 |  |  |  | 
CC(=O)N[C@@H](Cc1ccc2ccccc2c1)C(=O)N[C@@H](C)C(N)=O (Ac-[2Nal]-Ala-NH2) | 3.5 |  |  |  | 153 | 148 | 153 | 124 | 16 | 88
CCNC(=O)[C@@H]1CCCN1C(=O)[C@H](Cc1ccc2ccccc2c1)NC(C)=O (Ac-[2Nal]-Pro-NHEt) | 3.1 |  |  |  | 145 | 135 | 141 | 101 | 14 | 59
CCNC(=O)[C@@H]1CCCN1C(=O)[C@H](CC(C)C)NC(=O)[C@H](Cc1ccc2ccccc2c1)NC(=O)[C@H](Cc1ccc(O)cc1)NC(=O)[C@H](CO)NC(=O)[C@H](Cc1ccc2ccccc2c1)NC(C)=O (Ac-[2Nal]SY[2Nal]LP-NHEt) | 3.1 |  |  | 148 | 145 | 155 | 151 | 55 |  | 11
CC(=O)N[C@@H](Cc1ccc2ccccc2c1)C(=O)N[C@@H](CO)C(=O)N[C@@H](Cc1ccc2ccccc2c1)C(=O)N[C@@H](CC(C)C)C(=O)N[C@@H](CCCN=C(N)N)C(=O)N1CCC[C@H]1C(=O)N[C@@H](C)C(N)=O (Ac-[2Nal]S[2Nal]LRPA-NH2) | 2.3 |  | 117 | 37 | 155 | 13 | 4 |  |  | 
CC(=O)NC(Cc1ccc2ccccc2c1)C(=O)N[C@@H](CO)C(=O)N[C@@H](Cc1ccc(O)cc1)C(=O)NC(Cc1ccc2ccccc2c1)C(=O)N[C@@H](CC(C)C)C(=O)N[C@@H](CCCCNC(C)C)C(=O)N1CCC[C@H]1C(=O)N[C@H](C)C(N)=O (stereo in doubt) | 2.1 | 127 | 135 | 104 | 149 | 55 | 23 |  |  | 
CC(C)C[C@H](NC(=O)C(Cc1ccc2ccccc2c1)NC(=O)[C@H](Cc1ccc(O)cc1)NC(=O)[C@H](CO)NC(=O)[C@H](Cc1cccnc1)NC(=O)[C@H](Cc1ccc(Cl)cc1)NC(=O)[C@@H]1CCC(=O)N1)C(=O)N[C@@H](CCCN=C(N)N)C(=O)N1CCC[C@H]1C(=O)N[C@H](C)C(N)=O (stereo in doubt) | 3.8 | 165 | 158 | 170 | 132 | 149 |  |  |  | 
CCNC(=O)[C@@H]1CCCN1C(=O)[C@H](CCCCNC(C)C)NC(=O)[C@H](CC(C)C)NC(=O)C(Cc1ccc2ccccc2c1)NC(=O)[C@H](Cc1ccc(O)cc1)NC(=O)[C@H](CO)NC(=O)C(Cc1ccc2ccccc2c1)NC(C)=O (stereo in doubt) | 3.5 | 146 | 133 | 26 | 148 | 6 | 4 |  |  | 
CC(=O)N[C@@H](Cc1ccc(Cl)cc1)C(=O)N[C@@H](Cc1cccnc1)C(=O)N[C@@H](CO)C(=O)N[C@@H](Cc1ccc(O)cc1)C(=O)NC(Cc1ccc2ccccc2c1)C(=O)N[C@@H](CC(C)C)C(=O)N[C@@H](CCCN=C(N)N)C(=O)N1CCC[C@H]1C(=O)N[C@H](C)C(N)=O (stereo in doubt) | 3.5 | 152 | 165 | 152 | 151 | 145 | 77 |  |  | 
